Drawing on ChEMBL document CHEMBL1132569, this text covers Affinity and Cooperativity for 8 compounds.

Experiment [1] deals with T1, Muscarinic acetylcholine receptor M4 (Homo sapiens) (UniProt P08173).
T1 sequence (whole entry): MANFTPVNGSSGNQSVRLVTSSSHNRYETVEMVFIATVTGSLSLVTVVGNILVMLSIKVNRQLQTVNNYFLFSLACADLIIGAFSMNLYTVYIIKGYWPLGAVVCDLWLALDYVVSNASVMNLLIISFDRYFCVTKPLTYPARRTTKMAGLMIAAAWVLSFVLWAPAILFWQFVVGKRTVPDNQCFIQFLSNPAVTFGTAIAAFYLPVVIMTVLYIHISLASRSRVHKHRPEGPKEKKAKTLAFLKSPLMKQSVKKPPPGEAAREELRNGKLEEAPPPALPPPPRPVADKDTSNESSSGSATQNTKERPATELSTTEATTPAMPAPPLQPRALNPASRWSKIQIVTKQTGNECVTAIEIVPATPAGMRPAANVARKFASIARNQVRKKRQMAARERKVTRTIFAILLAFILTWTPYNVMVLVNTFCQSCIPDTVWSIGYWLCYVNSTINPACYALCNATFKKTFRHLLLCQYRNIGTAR
Kind of experiment: Binding affinity at the NMS liganded human muscarinic acetylcholine receptor M4 was estimated as log affinity (log1/M). The method, boiled down:
(§1)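 Equilibrium runs were ≥2 h with 2 × 10⁻⁴ M GTP and 0.1–0.7 nM ³H-NMS. Nonspecific binding was defined with 10⁻⁶ M QNB, and bound ligand was filtered and counted. Log affinities came from semiquantitative plus off-rate, quantitative equilibrium, or nonequilibrium assays, fitted by nonlinear least squares to the allosteric ternary complex model.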

For experiment [2], the target named is T1, Muscarinic acetylcholine receptor M4 (Homo sapiens). In words: Binding affinity at the unliganded human muscarinic acetylcholine receptor M4 was estimated as log affinity (log1/M). The method, boiled down:
as §1

For experiment [3] the target is unchanged. In words: Cooperativity with NMS at human muscarinic acetylcholine receptor M4. The method, boiled down: (§2)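 Equilibrium ³H-NMS binding in CHO membranes expressing human m1–m5 receptors was measured with and without ACh, alone and with three agent concentrations. Data were converted to affinity ratios, meaning apparent primary-ligand affinity with agent divided by affinity without it.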

For experiment [4] the target is unchanged. In words: Cooperativity with acetylcholine at human muscarinic acetylcholine receptor M4. The essentials: as §2
The target in experiment [5] is Muscarinic acetylcholine receptor M3 (Homo sapiens) (UniProt P20309). Kind of experiment: Cooperativity with NMS at human muscarinic acetylcholine receptor M3. The method, boiled down: as §2
For experiment [6] the target is unchanged. Kind of experiment: Cooperativity with acetylcholine at human muscarinic acetylcholine receptor M3. The essentials:
as §2

The target is the same in experiment [7]. Kind of experiment: Binding affinity at the NMS liganded human muscarinic acetylcholine receptor M3 was estimated as log affinity (log1/M). The essentials:
as §1

Experiment [8] has the same target. In words: Binding affinity at the unliganded human muscarinic acetylcholine receptor M3 was estimated as log affinity (log1/M). The method, boiled down:
as §1

The target of experiment [9] is T2, Muscarinic acetylcholine receptor M2 (Homo sapiens) (UniProt P08172).
T2 sequence (whole entry): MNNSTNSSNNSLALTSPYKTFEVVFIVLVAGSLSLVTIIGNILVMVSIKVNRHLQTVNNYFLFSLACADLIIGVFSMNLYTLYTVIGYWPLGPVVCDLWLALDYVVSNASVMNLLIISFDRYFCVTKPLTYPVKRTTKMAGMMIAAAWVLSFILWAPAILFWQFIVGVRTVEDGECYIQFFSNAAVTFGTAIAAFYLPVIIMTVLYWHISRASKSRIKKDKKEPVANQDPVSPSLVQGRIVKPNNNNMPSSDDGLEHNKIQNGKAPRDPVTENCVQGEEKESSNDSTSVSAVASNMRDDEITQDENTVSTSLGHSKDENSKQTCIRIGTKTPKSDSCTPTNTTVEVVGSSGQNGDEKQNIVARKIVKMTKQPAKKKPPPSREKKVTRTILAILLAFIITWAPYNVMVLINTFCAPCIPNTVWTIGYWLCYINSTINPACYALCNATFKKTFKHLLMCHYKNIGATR
Kind of experiment: Binding affinity at the NMS liganded human muscarinic acetylcholine receptor M2 was estimated as log affinity (log1/M). The method, boiled down:
as §1

For experiment [10], the target named is T2, Muscarinic acetylcholine receptor M2 (Homo sapiens). In words: Binding affinity at the unliganded human muscarinic acetylcholine receptor M2 was estimated as log affinity (log1/M). The essentials: as §1
Experiment [11] has the same target. In words: Cooperativity with NMS at human muscarinic acetylcholine receptor M2. The method, boiled down: as §2
The target is the same in experiment [12]. Kind of experiment: Cooperativity with acetylcholine at human muscarinic acetylcholine receptor M2. The essentials: as §2
Experiment [13] concerns the target T3, Muscarinic acetylcholine receptor M1 (Homo sapiens) (UniProt P11229).
T3 sequence (whole entry): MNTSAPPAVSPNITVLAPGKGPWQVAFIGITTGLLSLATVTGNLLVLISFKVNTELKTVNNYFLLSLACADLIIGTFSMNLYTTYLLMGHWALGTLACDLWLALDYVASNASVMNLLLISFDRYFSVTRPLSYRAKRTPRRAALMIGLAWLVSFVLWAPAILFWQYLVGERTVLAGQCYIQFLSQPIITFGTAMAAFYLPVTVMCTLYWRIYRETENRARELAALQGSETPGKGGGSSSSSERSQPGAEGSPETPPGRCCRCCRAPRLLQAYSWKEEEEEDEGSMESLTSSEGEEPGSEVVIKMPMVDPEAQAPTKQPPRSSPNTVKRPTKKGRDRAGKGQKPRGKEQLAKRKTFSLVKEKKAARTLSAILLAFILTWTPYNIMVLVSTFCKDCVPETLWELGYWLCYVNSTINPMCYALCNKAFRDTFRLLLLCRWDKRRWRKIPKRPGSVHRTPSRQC
Kind of experiment: Binding affinity at the NMS liganded human muscarinic acetylcholine receptor M1 was estimated as log affinity (log1/M). The method, boiled down:
as §1

The target in experiment [14] is T3, Muscarinic acetylcholine receptor M1 (Homo sapiens). Kind of experiment: Binding affinity at the unliganded human muscarinic acetylcholine receptor M1 was estimated as log affinity (log1/M). The method, boiled down:
as §1

Experiment [15] shares this target. Kind of experiment: Cooperativity with NMS at human muscarinic acetylcholine receptor M1. The essentials: as §2
The target is the same in experiment [16]. In words: Cooperativity with acetylcholine at human muscarinic acetylcholine receptor M1. The essentials: as §2

Structures are written as SMILES. A value given as a limit tells only on which side of the number the result lay.

Muscarinic acetylcholine receptor M3 (Homo sapiens), sequence (P20309 whole entry, looked up): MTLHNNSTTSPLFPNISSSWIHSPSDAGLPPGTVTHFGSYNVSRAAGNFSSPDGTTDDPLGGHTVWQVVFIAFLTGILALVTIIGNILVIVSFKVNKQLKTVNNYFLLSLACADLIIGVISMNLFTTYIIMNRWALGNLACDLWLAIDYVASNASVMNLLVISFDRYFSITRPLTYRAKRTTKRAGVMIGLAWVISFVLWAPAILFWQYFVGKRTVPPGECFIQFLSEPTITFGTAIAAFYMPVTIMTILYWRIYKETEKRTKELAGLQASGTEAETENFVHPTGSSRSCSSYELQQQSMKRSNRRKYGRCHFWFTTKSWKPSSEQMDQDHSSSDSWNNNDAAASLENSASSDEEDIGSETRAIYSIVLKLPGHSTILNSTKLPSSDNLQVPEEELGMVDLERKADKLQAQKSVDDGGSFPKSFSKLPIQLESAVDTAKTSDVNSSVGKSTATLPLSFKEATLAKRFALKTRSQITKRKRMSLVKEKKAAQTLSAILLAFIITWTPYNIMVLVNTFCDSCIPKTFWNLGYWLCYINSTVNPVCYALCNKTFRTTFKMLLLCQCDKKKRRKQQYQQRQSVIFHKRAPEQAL

Regarding `N[N+]12CC[C@@]34c5ccccc5N5C(=O)C[C@@H]6OCC=C(C1)[C@H](C[C@@H]32)[C@@H]6[C@H]54` (stereo partly drawn), the Affinity in experiment [1] is 4.9; in experiment [2] it was < 4.4; in [7], 4.5; in experiment [8], < 4.4; in experiment [9], 5.4; in [10], < 4.8. Besides, the Affinity was 4.7 in [13] and 4.3 in [14]. Also, the Cooperativity in experiment [3] was > 2; in experiment [4] it was 0.8; in experiment [5], 2; in experiment [6], 0.8; in [11], > 2; in [12], 0.8. For the same compound, the Cooperativity in [15] was 2; in experiment [16] it was 0.8.

Take `O=C1C[C@@H]2OCC=C3C[N+]4(CCc5ccccc5)CC[C@]56c7ccccc7N1[C@H]5[C@H]2[C@H]3C[C@@H]64` (stereo partly drawn): the Affinity in [1] is 5.5; in experiment [2], 5.2; in experiment [7] it was 4.6; in experiment [8], 4.8; in experiment [9] it was 5.7; in experiment [10], 5.3. For the same compound, the Affinity in experiment [13] and in experiment [14] was 4.9 each time. The Cooperativity was 2 in experiment [3]; < 0.2 in experiment [4]; 0.8 in [5]; < 0.2 in experiment [6]; > 2 in experiment [11]; < 0.2 in [12]. Also, the values for the Cooperativity in experiment [15] and in [16] were 1.19 and < 0.2, respectively.

Turning to `C[N+]12CC[C@@]34c5ccccc5N5C(=O)C[C@@H]6OCC=C(C1)[C@H](C[C@@H]32)[C@@H]6[C@H]54` (stereo partly drawn), the Affinity in experiment [1] is 4.7; in experiment [2], 4.1; in experiment [7] it was 4.1; in experiment [8], < 4; in experiment [9], 5.1; in experiment [10], 4.4. Moreover, the Affinity in [13] was 4.5; in experiment [14], < 4.1. The Cooperativity in [3] was > 2; in [4], < 0.2; in experiment [5], 2; in [6], 0.8; in experiment [11], > 2; in [12], < 0.2. Moreover, the values for the Cooperativity in [15] and in experiment [16] were > 2 and 0.8, respectively.

In the case of `C=CC[N+]12CC[C@@]34c5ccccc5N5/C=C6/[C@H]7C[C@H]8[C@@]9(CC[N@@+]8(CC=C)C/C7=C/CO)c7ccccc7N(/C=C(/[C@@H](C[C@@H]31)/C(=C\CO)C2)[C@H]54)[C@@H]69` (stereo partly drawn), the Affinity in [1] was 4.7; in experiment [2] it was 4.7; in [7], 3.5; in experiment [8], < 4; in experiment [9], 6.5; in [10] it was 6. Further, the figures for the Affinity in [13] and in [14] were 4.5 and 4.9, respectively. The Cooperativity in [3] is 1.19; in [4], < 0.2; in experiment [5], 0.8; in [6], 0.8; in experiment [11], > 2; in experiment [12], < 0.2. The Cooperativity in experiment [15] was 0.8; in [16] it was < 0.2.

As for `O=C1C[C@@H]2OCC=C3C[N+]4(Cc5ccccc5)CC[C@]56c7ccccc7N1[C@H]5[C@H]2[C@H]3C[C@@H]64` (stereo partly drawn), the Affinity was 5.6 in [1]; < 5.3 in experiment [2]; 5.3 in [7]; < 5.2 in experiment [8]; 6.3 in experiment [9]; 5.3 in experiment [10]. Besides, the Affinity is 5.2 in [13] and < 5 in experiment [14]. Also, the Cooperativity was 2 in experiment [3]; 0.8 in [4]; 2 in [5]; 0.8 in [6]; > 2 in [11]; < 0.2 in experiment [12]. For the same compound, the figures for the Cooperativity in [15] and in experiment [16] were 2 and < 0.2, respectively.

For `N#CC[N+]12CC[C@@]34c5ccccc5N5C(=O)C[C@@H]6OCC=C(C1)[C@H](C[C@@H]32)[C@@H]6[C@H]54` (stereo partly drawn), the Affinity in experiment [1] is 4.8; in experiment [2] it was < 4.4; in experiment [7], 4.2; in experiment [8], < 3.9; in [9] it was 5.1; in experiment [10], 4.5. Also, the Affinity is 4.3 in experiment [13] and < 4 in experiment [14]. The Cooperativity in experiment [3] was > 2; in [4] it was 0.8; in experiment [5], 2; in experiment [6], 0.8; in experiment [11] it was > 2; in experiment [12], < 0.2. Also, the figures for the Cooperativity in [15] and in experiment [16] were 2 and 0.8, respectively.

In the case of `C#CC[N+]12CC[C@@]34c5ccccc5N5C(=O)C[C@@H]6OCC=C(C1)[C@H](C[C@@H]32)[C@@H]6[C@H]54` (stereo partly drawn), the Affinity in experiment [1] is 5; in experiment [2], 4.8; in experiment [7], 4.5; in [8], 4.7; in [9], 5.4; in experiment [10], 5.2. In addition, the Affinity in experiment [13] was 4.7; in [14], 5.2. Moreover, the Cooperativity in experiment [3] was 2; in [4], 0.8; in experiment [5] it was 0.8; in experiment [6], < 0.2; in experiment [11], 2; in experiment [12], < 0.2. For the same compound, the Cooperativity in experiment [15] was 0.8; in experiment [16], < 0.2.

Turning to `C=CC[N+]12CC[C@@]34c5ccccc5N5C(=O)C[C@@H]6OCC=C(C1)[C@H](C[C@@H]32)[C@@H]6[C@H]54` (stereo partly drawn), the Affinity in experiment [1] is 5; in [2], 5; in [7], 4.6; in experiment [8], 4.6; in [9], 5.9; in experiment [10], 5.3. Besides, the Affinity in experiment [13] and in [14] was 4.7 each time. Moreover, the Cooperativity was 1.19 in experiment [3]; 0.8 in experiment [4]; 1.19 in experiment [5]; < 0.2 in experiment [6]; > 2 in [11]; < 0.2 in [12]. The Cooperativity in experiment [15] is 1.19; in [16] it was < 0.2.
